Calls of active or inactive are those of the source. The rule behind the calls is not given here.

For data set [1], the target named is T1, Multidrug efflux pump subunit AcrB (Escherichia coli (strain K12)) (UniProt P31224).
T1 sequence (whole entry): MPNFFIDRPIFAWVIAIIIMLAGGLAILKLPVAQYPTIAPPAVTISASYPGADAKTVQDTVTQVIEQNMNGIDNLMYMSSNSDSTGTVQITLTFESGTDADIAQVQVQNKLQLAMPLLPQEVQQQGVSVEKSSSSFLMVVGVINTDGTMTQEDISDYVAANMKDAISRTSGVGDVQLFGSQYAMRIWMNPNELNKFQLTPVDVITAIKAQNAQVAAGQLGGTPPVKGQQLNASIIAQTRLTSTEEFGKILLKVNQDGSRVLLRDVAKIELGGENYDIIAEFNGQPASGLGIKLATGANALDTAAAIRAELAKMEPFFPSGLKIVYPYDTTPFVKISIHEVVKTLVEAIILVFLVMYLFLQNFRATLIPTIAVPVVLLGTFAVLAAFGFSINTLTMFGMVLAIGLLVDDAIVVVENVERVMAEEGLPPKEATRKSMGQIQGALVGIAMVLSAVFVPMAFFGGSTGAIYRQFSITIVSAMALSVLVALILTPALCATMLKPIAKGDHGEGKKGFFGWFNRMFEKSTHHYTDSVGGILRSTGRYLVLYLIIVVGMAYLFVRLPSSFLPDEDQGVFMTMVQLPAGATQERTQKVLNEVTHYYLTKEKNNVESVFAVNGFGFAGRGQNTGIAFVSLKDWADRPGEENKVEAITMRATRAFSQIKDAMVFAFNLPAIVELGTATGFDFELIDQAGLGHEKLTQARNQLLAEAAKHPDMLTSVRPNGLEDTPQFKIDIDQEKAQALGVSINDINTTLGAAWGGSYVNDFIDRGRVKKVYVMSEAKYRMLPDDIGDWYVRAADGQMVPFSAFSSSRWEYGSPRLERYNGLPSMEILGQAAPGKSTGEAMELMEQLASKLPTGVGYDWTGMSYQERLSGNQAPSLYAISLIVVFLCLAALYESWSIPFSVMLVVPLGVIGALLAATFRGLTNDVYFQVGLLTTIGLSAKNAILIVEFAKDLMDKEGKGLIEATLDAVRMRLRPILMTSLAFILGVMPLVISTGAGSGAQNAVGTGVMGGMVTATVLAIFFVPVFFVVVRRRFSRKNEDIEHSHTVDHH
The data set can be described thus: Inhibition of AcrB in wild-type drug-resistant Escherichia coli […] assessed as potentiation of erythromycin-induced antimicrobial activity by measuring erythromycin MIC at 16 ug/ml by checkerboard titration method (reference value: 64 ug/ml).

In data set [2] the target is T1, Multidrug efflux pump subunit AcrB (Escherichia coli (strain K12)). The data set can be described thus: Inhibition of AcrB in wild-type drug-resistant Escherichia coli […] assessed as potentiation of chloramphenicol-induced antimicrobial activity by measuring chloramphenicol MIC at 64 ug/ml by checkerboard titration method (Rvb =16 ug/ml).
Data set [3] shares this target. Description: Inhibition of AcrB in wild-type drug-resistant Escherichia coli […] assessed as reduction in glucose-induced nile red efflux at 50 uM by fluorescence assay. The gist of the method:
(§1)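 E. coli cells (wild-type resistant with active pump, acrB-deleted, or wild-type plus compound) preloaded with Nile Red before fluorescence recording. Efflux triggered at 100 s by adding 0.2% glucose. Fluorescence traces followed; experiments with different cell batches on three different days.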

The test system of data set [4] is Escherichia coli. Description: Toxicity against AcrB deficient Escherichia coli AcrB lacking at 128 ug/ml. It counts as organism-based. The note with it: in vivo. The gist of the method: (§2)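 MIC determination against wild-type resistant E. coli BW25113 and an isogenic acrB-deleted strain; highest concentration tested 128 mg/L.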
In data set [5] the test system is Escherichia coli. Description: Toxicity against wild-type drug-resistant Escherichia coli […] at 128 ug/ml. Format: organism-based. The note with it: in vivo. A digest of the protocol: as §2
The target in data set [6] is T1, Multidrug efflux pump subunit AcrB (Escherichia coli (strain K12)). Description: Inhibition of AcrB in wild-type drug-resistant Escherichia coli […] assessed as potentiation of tetraphenyl phosphonium chloride-induced antimicrobial activity by measuring tetraphenyl phosphonium chloride MIC at 64 ug/ml by checkerboard titration method (reference value: 1024 ug/ml).

For data set [7] the target is unchanged. The data set can be described thus: Inhibition of AcrB in wild-type drug-resistant Escherichia coli […] assessed as potentiation of erythromycin-induced antimicrobial activity by measuring erythromycin MIC at 32 ug/ml by checkerboard titration method (reference value: 64 ug/ml).
For data set [8] the target is unchanged. The data set can be described thus: Inhibition of AcrB in wild-type drug-resistant Escherichia coli […] assessed as potentiation of erythromycin-induced antimicrobial activity by measuring erythromycin MIC at 8 ug/ml by checkerboard titration method (reference value: 64 ug/ml).
Data set [9] has the same target. Description: Inhibition of AcrB in wild-type drug-resistant Escherichia coli […] assessed as reduction in glucose-induced nile red efflux at 100 to 200 uM by fluorescence assay. The gist of the method:
as §1

For data set [10] the target is unchanged. The data set can be described thus: Inhibition of AcrB in wild-type drug-resistant Escherichia coli […] assessed as potentiation of levofloxacin-induced antimicrobial activity by fold reduction in levofloxacin MIC at 16 to 32 ug/ml by checkerboard titration method relative to levofloxacin alone.
Data set [11] shares this target. Description: Inhibition of AcrB in wild-type drug-resistant Escherichia coli […] assessed as reduction in glucose-induced nile red efflux at 100 uM by fluorescence assay. The gist of the method: as §1
Another data set relates to HeLa. Description: Cytotoxicity against human HeLa cells after 48 hrs by MTT assay. It counts as cell-based. A digest of the protocol: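 MTT-based viability assay on human cervical cancer HeLa cells, 48 h exposure; IC50 derived.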
On the technique in general: Tetrazolium assays rely on reduction of a dye to a coloured formazan, in cell work by metabolically active cells.

The target in data set [12] is T1, Multidrug efflux pump subunit AcrB (Escherichia coli (strain K12)). The data set can be described thus: Inhibition of AcrB in wild-type drug-resistant Escherichia coli […] assessed as reduction in glucose-induced nile red efflux at 500 uM by fluorescence assay. The gist of the method: as §1
The test system of data set [13] is Escherichia coli. The data set can be described thus: Induction of Escherichia coli outer membrane permeabilization assessed as increase in nitrocefin hydrolysis at 32 ug/ml by spectroscopic method. Format: organism-based.
The target in data set [14] is T1, Multidrug efflux pump subunit AcrB (Escherichia coli (strain K12)). The data set can be described thus: Inhibition of AcrB in wild-type drug-resistant Escherichia coli […] assessed as reduction in glucose-induced nile red efflux at 200 uM by fluorescence assay. A digest of the protocol:
as §1

Data set [15] concerns Escherichia coli. The data set can be described thus: Induction of Escherichia coli outer membrane permeabilization assessed as increase in nitrocefin hydrolysis at 8 ug/ml by spectroscopic method. Format: organism-based.
Data set [16] relates to Escherichia coli. Description: Disruption of Escherichia coli inner membrane integrity at 8 ug/ml after 10 mins by DiOC2(3) probe based fluorescence assay. It counts as ADME, organism-based. As to conditions: in vivo. The gist of the method:
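Bacterial suspensions pre-exposed to compound for 10 min, then DiOC2(3) added and fluorescence followed to plateau. Cells re-energized with 0.5% glucose; membrane potential (inside negative) read as fluorescence rise to plateau, then collapsed with the proton ionophore CCCP. Untreated cells run alongside.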

A word on the inhibition: it is how much of the control response was suppressed. With `COc1cccc2cc3c(cc12)C(=O)N(c1ccccc1Cl)C3=O`, the MIC in data set [1] came to 64 µg/mL; in [2], 16 µg/mL; in [6] it was 1020 µg/mL; in [7], 64 µg/mL; in data set [8] it was 64 µg/mL. The inhibition result in data set [3] is “Active”. Further, the Activity entry with Escherichia coli [4] and in the data set on Escherichia coli [5] was “Non-Toxic” throughout.
In the case of `COc1cccc2cc3c(cc12)C(=O)N(C1CCCC1)C3=O`, in data set [9], the inhibition result was “inactive”. For the same compound, the MIC is 64 µg/mL in [1]; 16 µg/mL in data set [2]; 1020 µg/mL in data set [6]; 32 µg/mL in [7]; 64 µg/mL in data set [8]. Moreover, the Activity result in the data set on Escherichia coli [4] and in the data set with Escherichia coli [5] was “Non-Toxic” each time.
For orientation: IC50 means the concentration needed to halve the response being measured. Higher therefore signals lower potency. For the compound `COc1ccccc1CN1C(=O)c2cc3cccc(OC)c3cc2C1=O`, the MIC was 64 µg/mL in [1]; 16 µg/mL in data set [2]; 1020 µg/mL in data set [6]; 64 µg/mL in data set [7]; 64 µg/mL in data set [8]. The fold change (FC) in [10] amounted to 16. For the same compound, the Activity entry with Escherichia coli [4] and in the data set on Escherichia coli [5] was “Non-Toxic” in each case. In addition, the inhibition result in data set [11] is “Active”. In addition, the IC50 with HeLa was greater than 64 µg/mL.
For the compound `CCCCCCN1C(=O)c2cc3cccc(OC)c3cc2C1=O`, the MIC in [1] came to 32 µg/mL; in data set [2], 8 µg/mL; in data set [6] it was 512 µg/mL; in [7], 32 µg/mL; in data set [8] it was 64 µg/mL. In data set [3], the inhibition was 100%. In addition, the Activity result with Escherichia coli [4] and with Escherichia coli [5] was “Non-Toxic” throughout.
For the compound `COc1cccc2cc3c(cc12)C(=O)N(C)C3=O`, the MIC in data set [1] was determined as 64 µg/mL; in data set [2], 16 µg/mL; in [6], 1020 µg/mL; in [7], 64 µg/mL; in [8] it was 64 µg/mL. The inhibition in data set [12] was 100%. The Activity entry with Escherichia coli [4], in the data set on Escherichia coli [5] and in the data set with Escherichia coli [13] was “Non-Toxic” in each case. Besides, the inhibition entry in [14] was “Active”.
On to `COc1cccc2cc3c(cc12)C(=O)N(Cc1ccccc1)C3=O`, for which the MIC in [1] is 32 µg/mL; in data set [2], 16 µg/mL; in data set [6], 1020 µg/mL; in data set [7], 32 µg/mL; in data set [8], 32 µg/mL. For the same compound, the Activity result with Escherichia coli [4] and with Escherichia coli [5] was “Non-Toxic” throughout. Further, the inhibition entry in data set [11] is “Active”.
Regarding `COc1ccc(CN2C(=O)c3cc4cccc(OC)c4cc3C2=O)cc1`, the MIC is 32 µg/mL in [1]; 16 µg/mL in data set [2]; 1020 µg/mL in [6]; 32 µg/mL in data set [7]; 64 µg/mL in [8]. The Activity result in the data set with Escherichia coli [15], in the data set on Escherichia coli [16], with Escherichia coli [4] and in the data set on Escherichia coli [5] was “Non-Toxic” in each case. Besides, the inhibition entry in [11] was “Active”.
Consider `CCCCCN1C(=O)c2cc3cccc(OC)c3cc2C1=O`, for which the MIC was found to be 64 µg/mL in [1]; 8 µg/mL in data set [2]; 1020 µg/mL in data set [6]; 32 µg/mL in [7]; 64 µg/mL in data set [8]. Moreover, the Activity entry in the data set with Escherichia coli [4] and in the data set with Escherichia coli [5] was “Non-Toxic” throughout. The inhibition entry in data set [11] was “Active”. Moreover, the IC50 in the data set on HeLa is greater than 64 µg/mL.
In the case of `CCc1ccccc1N1C(=O)c2cc3cccc(OC)c3cc2C1=O`, the MIC was 64 µg/mL in data set [1]; 16 µg/mL in [2]; 1020 µg/mL in [6]; 64 µg/mL in data set [7]; 64 µg/mL in [8]. Also, the inhibition entry in [3] is “Active”. In addition, the Activity entry with Escherichia coli [4] and in the data set on Escherichia coli [5] was “Non-Toxic” throughout. The IC50 with HeLa was greater than 64 µg/mL.
Consider `COc1cccc2cc3c(cc12)C(=O)N(C(C)C)C3=O`, for which the MIC stood at 32 µg/mL in [1]; 8 µg/mL in [2]; 1020 µg/mL in data set [6]; 32 µg/mL in [7]; 32 µg/mL in data set [8]. The inhibition in data set [12] is 100%. The Activity entry in the data set on Escherichia coli [4] and in the data set with Escherichia coli [5] was “Non-Toxic” in each case. Besides, the inhibition entry in [14] is “Active”.

For the origin of these results see ChEMBL document CHEMBL4422685, “Design, synthesis and evaluation of a series of 5-methoxy-2,3-naphthalimide derivatives as AcrB inhibitors for the reversal of bacterial resistance” (Bioorg Med Chem Lett, 2019).
